Bioassay records (PubChem BioAssay)
A selection: hits, their analogues and other compounds. The true share with any hit is near 3.5%.
PRMT1 inh – blocks human protein arginine methyltransferase 1 | recombinant PRMT1, activity-based probe fluorescence polarization | inhibition, % at 2.79 µM | 370,000 compounds, 1.3% hits;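 active = inhibition above about 21% made by adding two undisclosed values, limit read from the data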
mABHD4 FP – inhibits mouse alpha/beta hydrolase domain 4. Q8VD66. purified mABHD4, FP-Rh probe fluorescence polarization. inhibition, % at 8.92 µM. 370,000 compounds, 0.54% hits. AID 720543;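 active = inhibition exceeding the mean over every tested compound plus 3 SD, cut at about 30% in these data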;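 also: 0% = plate median of compound wells and 100% = S159A mutant with DMSO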
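Doses – 8.92 µM, single dose · Material – wild-type mouse ABHD4 protein · Replication – single well per compound (singlicate) · Measure – percent inhibition of probe binding, normalized to plate controls · Schedule – 45 min compound pre-incubation plus 60 min probe step, 25 °C · Detection – fluorescence polarization with parallel and perpendicular emission, 525/598 nm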
HTRA1 inh – inhibitors of human serine peptidase HTRA1. Q92743. recombinant HTRA1, FP-rhodamine activity-based probe, fluorescence polarization. inhibition, % at 5.96 µM. 340,000 compounds, 0.5% hits; in the data active = inhibition above about 36%;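 also: 0% = enzyme with DMSO and 100% = wells lacking enzyme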
rCAG binder – molecules binding r(CAG) RNA repeats. r(CAG) RNA repeat, TO-PRO-1 dye displacement fluorescence. inhibition, % at 3 µM. 370,000 compounds, 1.3% hits. AID 651821;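 active = inhibition above the plate cutoff, the mean of all test compounds on that plate plus 3 SD, cut at about 35% in these data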;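 also: 0% = DMSO alone and 100% = 100 µM mitoxantrone as full dye displacement; higher means more dye released from RNA so lower well fluorescence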
TCR-CD3 inh – blocks the human TCR-CD3 interaction | TAMRA-labeled TCR probe fluorescence, biochemical | inhibition, % at 9.4 µM | 360,000 compounds, 0.37% hits | AID 651800; in the data active = inhibition above about 19%;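 also: recombinant mutant TCR 2C K166C tagged with TAMRA read by polarization; 0% = receptor in buffer alone and 100% = receptor with positive control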
SIAE inh – blocks human sialic acid acetylesterase. SIAE FP-Rh probe binding, fluorescence polarization. AID 1053197. Q9HAT2. 370,000 compounds, 0.69% hits. inhibition, % at 9.66 µM;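 active = inhibition above a cutoff: mean of compounds within the control limits plus 3 SD of those, cut at about 17% in these data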;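 also: 0% = plate median of compound wells and 100% = probe without SIAE protein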
Target sequence (Q9HAT2 whole entry, looked up): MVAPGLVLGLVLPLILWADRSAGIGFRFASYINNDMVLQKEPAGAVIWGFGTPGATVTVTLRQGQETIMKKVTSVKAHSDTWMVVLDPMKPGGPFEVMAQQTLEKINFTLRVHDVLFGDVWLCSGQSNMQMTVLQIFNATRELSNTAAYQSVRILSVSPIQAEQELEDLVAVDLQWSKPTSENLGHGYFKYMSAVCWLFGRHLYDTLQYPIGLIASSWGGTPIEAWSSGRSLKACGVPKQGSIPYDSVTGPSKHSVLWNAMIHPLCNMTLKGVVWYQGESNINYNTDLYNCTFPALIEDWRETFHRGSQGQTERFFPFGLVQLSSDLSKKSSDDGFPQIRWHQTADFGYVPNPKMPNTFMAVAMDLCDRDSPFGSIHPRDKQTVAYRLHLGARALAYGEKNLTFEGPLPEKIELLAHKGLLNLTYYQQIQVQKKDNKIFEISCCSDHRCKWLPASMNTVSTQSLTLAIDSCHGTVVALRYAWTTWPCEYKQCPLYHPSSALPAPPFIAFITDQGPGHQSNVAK
PRMT1 inh conf – confirmation of human PRMT1 inhibitors; shares compounds with PRMT1 inh; 3,300 compounds, 42% hits; inhibition, % at 2.79 µM; recombinant His-PRMT1, activity-based probe fluorescence polarization;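 active = mean inhibition across replicates above the hit cutoff derived for the earlier primary screen, cut at about 22% in these data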
* marks the source's active call; other numbers are inactive results; nt = no result given.

SMILES	PRMT1 inh	mABHD4 FP	HTRA1 inh	rCAG binder	TCR-CD3 inh	SIAE inh	PRMT1 inh conf
O=C1CC(N2CCC(c3nc4ccccc4o3)CC2)C(=O)N1Cc1cccs1 (stereo not drawn)	47*	6	-38	-8	0	-3	2
O=c1c2ccccc2nnn1CSc1nc2ccccc2[nH]1	-1	1	-1	3	-4	-7	nt
O=C(Nc1nnc(-c2cccs2)o1)c1cccc(F)c1	-1	-2	6	3	-2	-2	nt
Cc1cccc(NC(=O)C2CCCN(c3nnc(-n4cccc4)s3)C2)c1C (stereo not drawn)	2	-7	nt	4	nt	0	nt
O=C(NCc1ccccc1)C1CCN(c2nc(-c3ccc(Br)cc3)cs2)CC1	10	-4	nt	nt	nt	-3	nt
CS(=O)(=O)N1CCC[C@]2(CC[C@@H](CCC#N)O2)C1	0	6	nt	0	nt	-2	nt
CC(C)(C)OC(=O)N1CCC(c2ccc[nH]2)(c2c[nH]c3ccccc23)CC1	3	-2	nt	1	nt	-1	nt
Cc1ccc(OCc2nnc(SCC(=O)Nc3nccs3)n2-c2ccccc2)cc1C	-1	-7	-4	2	-1	-3	nt
CCOc1ccc(N2C(=O)CC(NCCc3c[nH]c4ccccc34)C2=O)cc1 (stereo not drawn)	31*	5	-2	0	-1	7	14
Cc1ccc(NC(=O)Cc2c(C(=O)O)n(C)c3ccccc23)cc1F	-4	6	nt	27	-8	1	nt
O=C(O)c1ccc2c(c1)C1C=CCC1C(c1ccncc1)N2 (stereo not drawn)	-5	-1	6	-1	-2	1	nt
COc1cccc(NC(=O)C2CCCN2C(=O)NC2CCC(C)CC2)c1 (stereo not drawn)	-4	2	nt	1	nt	-1	nt
O=C(NC(=S)NC(=O)c1ccccc1F)c1ccccc1F	28*	-2	-1	0	-6	-5	2
O=C1/C(=C/c2ccco2)SC(=S)N1C1CCS(=O)(=O)C1 (stereo not drawn)	36*	23	14	19	1	17	6
N#Cc1ccc(-c2nc3ccc(Cl)cn3c2Cc2ccccc2C(F)(F)F)cc1	1	-2	nt	9	-3	-4	nt
O=C(NC1CCCCN(Cc2cccc(Cl)c2)C1=O)c1ccc(COc2ccccc2)cc1 (stereo not drawn)	-1	-16	nt	4	nt	-4	nt
O=C(Cc1cccc(C(F)(F)F)c1)NCc1cccc(Cl)c1	-1	-3	-9	0	2	6	nt
Cc1ccc(-c2nc3cnccn3c2Nc2ccc3c(c2)OCO3)o1	26*	12	8	6	-1	1	2
COc1ccccc1C(=O)Nc1cc(C)on1	-4	0	-2	0	3	0	nt
COc1ccc(N2C(=O)CC(NCCNc3ccc([N+](=O)[O-])cn3)C2=O)cc1 (stereo not drawn)	36*	3	2	4	2	0	8
COc1ccc(-c2cc(C(F)(F)F)nc(SCc3cccc(C(=O)O)c3)n2)cc1	0	-1	-31	5	3	-6	nt
CN(C(=O)c1sc2nc(N3CCOCC3)c3c(c2c1N)CCCC3)c1ccccc1	26*	11	-7	3	-3	1	17
O=C(NNC1CC(=O)N(c2ccc3c(c2)OCCO3)C1=O)c1ccc(Cl)cc1 (stereo not drawn)	56*	5	4	13	0	1	-5
CCOC(=O)[C@]12CCCC=C1N(Cc1ccc(OC)cc1)C(=O)[C@@H]2CC(=O)N1CCCC1	-7	-1	nt	1	nt	1	nt
CC(C)n1c(-c2ccccc2)nc(=S)c2c1CCCC2	36*	13	nt	1	-5	1	3
SMILES	PRMT1 inh	mABHD4 FP	HTRA1 inh	rCAG binder	TCR-CD3 inh	SIAE inh	PRMT1 inh conf
COCC(C)n1c(C)cc(C(=O)CSc2ccc(NC(C)=O)cc2)c1C (stereo not drawn)	39*	1	11	-2	5	3	20
CC(=O)Nc1ccc(S(=O)(=O)NC(C)C(=O)NC(C)c2ccccc2)cc1 (stereo not drawn)	44*	2	-3	3	5	-3	55*
CC(C)(C)c1ccc(-c2nnc(SCC(=O)Nc3ccc4cn[nH]c4c3)n2-c2ccc(Cl)cc2)cc1	1	-3	nt	10	nt	-3	nt
COc1cc(O)c2c(=O)c3c(O[C@H]4O[C@@H](CO)[C@H](O)[C@@H](O)[C@@H]4O)ccc(O)c3oc2c1	-1	5	2	7	-6	0	nt
CC(C)n1c(=S)[nH]c2c1c(=O)[nH]c(=O)n2C	45*	4	3	0	0	7	47*
COC(=O)C[C@H]1CC[C@@H]2[C@H](COc3ccc(NC(=O)c4cccc(Cl)c4)cc3C(=O)N2C)O1	3	4	nt	6	nt	-2	nt
COc1ccccc1/C=C1/SC(=S)N(CCC(=O)Nc2cccnc2)C1=O	-1	-13	-2	8	6	-8	nt
COC(=O)[C@]12C[C@H](CC(=O)N3CCOCC3)C(=O)N(Cc3ccco3)C1=C[C@H](C(C)C)O[C@@H]2C1CC1	-1	1	nt	-2	nt	5	nt
O=C(Nc1ccc(F)cc1F)C1CCCN1S(=O)(=O)c1cccnc1 (stereo not drawn)	4	1	nt	2	nt	-1	nt
COc1ccc2c(c1)CCc1sc(NC(=O)c3ccco3)nc1-2	nt	nt	0	nt	nt	nt	nt
CC(=O)c1cccc(N=c2scc(-c3ccc(S(=O)(=O)N4CCOCC4)cc3)n2CCO)c1	69*	-5	-4	1	0	0	-1
O=C(O)CCNC(=O)/C(=C\C=C\c1ccccc1)NC(=O)c1ccccc1	3	-6	0	5	-6	0	nt
CCOC(=O)c1ccc(NC(=S)N2CCSC2c2c(F)cc(F)cc2F)cc1 (stereo not drawn)	89*	-4	-39	0	0	-11	-1
COC(=O)c1c(N)sc(C(=O)NCCc2ccccc2)c1C	26*	1	3	-1	1	3	30*
COc1ccc(C2NC(=S)N3C(c4ccc(OC)cc4)NC(=S)N23)cc1 (stereo not drawn)	46*	-11	12	5	-3	4	5
Oc1cccc(NC(=S)Nc2ccc(SC(F)F)cc2)c1	10	-16	6	15	-6	6	nt
CCOC(=O)c1c(-c2ccc(C)o2)csc1NC(=O)CSc1ncn[nH]1	33*	-9	-12	13	1	-6	14
O=c1c2cc3cc(Cl)ccc3nc2ncn1N1CCCCC1	-6	-4	nt	2	nt	-6	nt
CC1CCN(C(=O)COC(=O)/C=C/c2ccc(Br)o2)CC1	36*	6	14	15	-2	3	11
